Assays:
MAP kinase p38 [1] = molecular target: T1, MAP kinase p38 (Homo sapiens, UniProt O15264+Q15759+Q16539+P53778); experiment: In vitro inhibition of cytokine IL-8 release by human peripheral blood mononuclear cells
[2] = molecular target: T2, Mitogen-activated protein kinase 14 (Homo sapiens, UniProt Q16539); experiment: In vitro inhibitory activity determined against human mitogen-activated protein kinase p38 alpha
MAP kinase p38 [3] = molecular target: T1, MAP kinase p38; experiment: In vitro inhibition of cytokine IL-10 release by human […]; format: functional
Summary of the method: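 Buffy-coat PBMC at 5×10^5 cells/mL in RPMI1640 with 10% FCS, glutamine, antibiotics; 30 min compound preincubation, then phytohemagglutinin stimulation and 48 h incubation.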

Mus musculus [4] = species on record: Mus musculus; experiment: Inhibition of ear swelling in oxazolone-induced murine allergic contact dermatitis at 0.5 mg/ear at 24 hr; format: functional
Summary of the method: (§1)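 Groups of six female inbred BALB/cABOM mice (18–21 g) were sensitized with oxazolone on the clipped abdomen 7 days before right-ear challenge. Compound in acetone (20 μL) or vehicle was applied once, 30 min after challenge. Ear swelling (right minus left ear thickness) was read at 24, 48 and 72 h. Values are mean % inhibition ± SEM of four or five experiments.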

[5] = molecular target: Mitogen-activated protein kinase 8 (Homo sapiens) (UniProt P45983); experiment: Inhibition of c-Jun N-terminal kinase 1 at 10 uM
Summary of the method: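 JNK1 activity from UV-stimulated MCF-7 cells, measured with a JNK1 kinase kit in presence of compound.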

[6] = molecular target: T2, Mitogen-activated protein kinase 14; experiment: Inhibition of Mitogen-activated protein kinase p38 alpha at 1 uM
Summary of the method: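 FLAG-tagged p38α cDNA was transfected into COS-1 cells. Kinase activity of the expressed isoform was measured with compound at 1 μM.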

[7] = molecular target: T3, Mitogen-activated protein kinase 12 (Homo sapiens) (UniProt P53778); experiment: Inhibition of Mitogen-activated protein kinase p38 gamma at 1 uM
T3 sequence (whole entry): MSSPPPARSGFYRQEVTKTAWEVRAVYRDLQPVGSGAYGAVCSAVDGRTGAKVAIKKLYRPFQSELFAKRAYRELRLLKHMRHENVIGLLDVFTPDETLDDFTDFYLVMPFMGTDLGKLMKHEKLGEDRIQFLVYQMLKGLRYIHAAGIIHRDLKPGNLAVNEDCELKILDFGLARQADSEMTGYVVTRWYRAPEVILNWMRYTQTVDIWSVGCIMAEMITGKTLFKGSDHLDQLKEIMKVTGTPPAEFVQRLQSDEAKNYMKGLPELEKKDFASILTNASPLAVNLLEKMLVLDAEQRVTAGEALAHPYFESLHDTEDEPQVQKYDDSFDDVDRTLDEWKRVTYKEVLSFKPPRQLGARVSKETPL
Summary of the method: (§2)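 FLAG-tagged p38 isoform cDNA (β2, γ or δ) transfected into COS-1 cells; kinase activity of the expressed isoform measured with compound at 1 μM.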

Mus musculus [8] = species on record: Mus musculus; experiment: Inhibition of ear swelling induced by oxazolone induced murine allergic contact dermatitis model at 0.5 mg/ear at 48 hr; format: functional
Summary of the method: as §1

Mus musculus [9] = experiment: Inhibition of ear weight induced by 12-O-tetradecanoylphorbol-13-acetate (TPA) in murine chronic irritative contact dermatitis model at 0.5 mg/ear (in vivo); format: functional
Summary of the method: (§3)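 Murine TPA-induced chronic irritative ear dermatitis, with compound given topically per ear. Ear swelling and ear weight were determined 5 h after the last application. Values are mean % inhibition ± SEM of three to five experiments.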

Homo sapiens [10] = species on record: Homo sapiens; experiment: In vitro inhibition of gamma-interferon release by human […]; format: functional
Summary of the method: (§4)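 Human PBMC were isolated from buffy coats and diluted 1:1 in saline. Cells were held at 5×10^5 cells/mL in RPMI1640 with 2 mM glutamine and penicillin/streptomycin, then preincubated 30 min with compound. IL-12: 2% FCS, IFN-γ 95 ng/mL for 18 h, then LPS for 24 h. IL-2 and IFN-γ: 10% FCS, phytohemagglutinin for 48 h. Supernatant cytokine measured by sandwich ELISA.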

Homo sapiens [11] = species on record: Homo sapiens; experiment: In vitro inhibition of cytokine IL-12 release by human […]; format: functional
Summary of the method: as §4

MAP kinase p38 [12] = molecular target: T1, MAP kinase p38; experiment: In vitro inhibition of IL1-beta release from LPS stimulated human peripheral blood mononuclear cells.; format: functional
Summary of the method: (§5)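 Human PBMC from buffy coats (Lymphoprep), 5×10^5 cells/mL in RPMI1640 with 2% FCS, glutamine, penicillin/streptomycin; 30 min preincubation with compound, then LPS stimulation, 18 h at 37 °C, 5% CO2.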

[13] = molecular target: T4, Myeloperoxidase (Mus musculus) (UniProt P11247); experiment: Inhibition of myeloperoxidase (MPO) activity induced by oxazolone in murine allergic contact dermatitis model at 0.5 mg/ear at 72 hr (in vivo)
T4 sequence (whole entry): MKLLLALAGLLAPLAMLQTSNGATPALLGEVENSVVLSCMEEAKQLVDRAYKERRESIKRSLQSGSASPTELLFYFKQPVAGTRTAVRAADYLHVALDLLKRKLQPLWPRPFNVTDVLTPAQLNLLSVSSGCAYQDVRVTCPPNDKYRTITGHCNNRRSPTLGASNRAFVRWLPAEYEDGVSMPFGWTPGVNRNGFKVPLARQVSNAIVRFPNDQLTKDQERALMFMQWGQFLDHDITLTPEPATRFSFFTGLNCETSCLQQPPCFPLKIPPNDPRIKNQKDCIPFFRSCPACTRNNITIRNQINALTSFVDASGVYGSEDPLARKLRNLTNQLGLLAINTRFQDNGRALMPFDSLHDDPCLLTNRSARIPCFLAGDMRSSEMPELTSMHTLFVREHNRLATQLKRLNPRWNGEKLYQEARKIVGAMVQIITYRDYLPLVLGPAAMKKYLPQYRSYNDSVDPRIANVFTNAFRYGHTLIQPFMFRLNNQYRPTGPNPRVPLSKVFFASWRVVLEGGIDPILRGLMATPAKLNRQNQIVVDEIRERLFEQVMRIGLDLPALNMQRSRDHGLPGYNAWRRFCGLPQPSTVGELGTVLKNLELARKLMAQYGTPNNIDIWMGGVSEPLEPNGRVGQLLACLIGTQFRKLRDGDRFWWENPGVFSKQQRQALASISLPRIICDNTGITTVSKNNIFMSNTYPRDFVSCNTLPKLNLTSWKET

Homo sapiens [14] = species on record: Homo sapiens; experiment: In vitro inhibition of cytokine IL-2 release by human […]; format: functional
Summary of the method: as §4

Mus musculus [15] = experiment: Inhibition of ear swelling induced by 12-O-tetradecanoylphorbol-13-acetate (TPA) in murine chronic irritative contact dermatitis model at 0.5 mg/ear (in vivo); format: functional
Summary of the method: as §3

[16] = molecular target: Mitogen-activated protein kinase 11 (Homo sapiens) (UniProt Q15759); experiment: Inhibition of Mitogen-activated protein kinase p38 beta at 1 uM
Summary of the method: as §2

MAP kinase p38 [17] = molecular target: T1, MAP kinase p38; experiment: In vitro inhibition of TNF-alpha release from LPS stimulated human peripheral blood mononuclear cells.; format: functional
Summary of the method: as §5

[18] = molecular target: T4, Myeloperoxidase (Mus musculus); experiment: Inhibition of myeloperoxidase (MPO) activity induced by TPA in murine chronic irritative contact dermatitis model at 0.5 mg/ear (in vivo); format: organism-based
[19] = molecular target: Mitogen-activated protein kinase; ERK1/ERK2 (Homo sapiens) (UniProt P27361+P28482); experiment: Inhibition of Mitogen-activated protein kinase 3/Mitogen-activated protein kinase 1 (ERK) at 10 uM; format: protein assay
Summary of the method: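 MCF-7 cells stimulated with EGF; ERK1/2 activity measured with a modified cell-signalling ERK1/2 kinase kit in presence of compound.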

MAP kinase p38 [20] = molecular target: T1, MAP kinase p38; experiment: In vitro inhibition of cytokine IL-6 release by human […]; format: functional
Summary of the method: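 PBMC isolated from buffy coats, 5×10^5 cells/mL in RPMI1640 plus 2% FCS, glutamine and antibiotics. Compound added 30 min before LPS; culture 6 h. Supernatant IL-6 or IL-8 quantified by ELISA kits.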

Mus musculus [21] = species on record: Mus musculus; experiment: Inhibition of ear swelling induced by oxazolone induced murine allergic contact dermatitis model at 0.5 mg/ear at 72 hr; format: functional
Summary of the method: as §1

[22] = molecular target: T5, Mitogen-activated protein kinase 13 (Homo sapiens) (UniProt O15264); experiment: Inhibition of Mitogen-activated protein kinase p38 delta at 1 uM
T5 sequence (whole entry): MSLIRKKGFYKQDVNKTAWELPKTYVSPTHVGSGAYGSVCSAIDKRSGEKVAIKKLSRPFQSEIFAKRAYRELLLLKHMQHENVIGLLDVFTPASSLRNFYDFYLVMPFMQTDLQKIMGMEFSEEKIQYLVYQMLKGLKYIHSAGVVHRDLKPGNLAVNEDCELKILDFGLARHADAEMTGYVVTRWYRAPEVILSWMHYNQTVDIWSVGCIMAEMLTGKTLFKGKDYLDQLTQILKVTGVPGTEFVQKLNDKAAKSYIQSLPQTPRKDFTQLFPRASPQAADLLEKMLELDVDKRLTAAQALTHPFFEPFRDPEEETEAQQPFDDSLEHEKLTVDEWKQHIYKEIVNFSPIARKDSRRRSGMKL
Summary of the method: as §2

Mus musculus [23] = experiment: Inhibition of ear swelling in oxazolone induced murine allergic contact dermatitis model at 0.5 mg/ear at 48 hr (in vivo); format: functional
Summary of the method: as §1

Mus musculus [24] = experiment: Inhibition of ear swelling in oxazolone-induced murine allergic contact dermatitis at 0.5 mg/ear at 24 hr (in vivo); format: functional
Summary of the method: as §1

Mus musculus [25] = experiment: Inhibition of ear swelling in oxazolone induced murine allergic contact dermatitis model at 0.5 mg/ear at 72 hr (in vivo); format: functional
Summary of the method: as §1

Mus musculus [26] = experiment: Inhibition of ear swelling induced by oxazolone in murine allergic contact dermatitis model at 0.5 mg/ear at 48 hr (in vivo)
Mus musculus [27] = experiment: Inhibition of ear swelling induced by oxazolone in murine allergic contact dermatitis model at 0.001 mg/ear at 24 hr (in vivo); format: functional
Summary of the method: as §1

Mus musculus [28] = experiment: Inhibition of ear swelling induced by oxazolone in murine allergic contact dermatitis model at 0.001 mg/ear at 72 hr (in vivo); format: functional
Summary of the method: as §1

[29] = molecular target: T4, Myeloperoxidase (Mus musculus); experiment: Inhibition of myeloperoxidase (MPO) activity induced by oxazolone in murine allergic contact dermatitis model at 0.001 mg/ear at 24 hr (in vivo); format: organism-based

T2 sequence (Q16539 whole entry): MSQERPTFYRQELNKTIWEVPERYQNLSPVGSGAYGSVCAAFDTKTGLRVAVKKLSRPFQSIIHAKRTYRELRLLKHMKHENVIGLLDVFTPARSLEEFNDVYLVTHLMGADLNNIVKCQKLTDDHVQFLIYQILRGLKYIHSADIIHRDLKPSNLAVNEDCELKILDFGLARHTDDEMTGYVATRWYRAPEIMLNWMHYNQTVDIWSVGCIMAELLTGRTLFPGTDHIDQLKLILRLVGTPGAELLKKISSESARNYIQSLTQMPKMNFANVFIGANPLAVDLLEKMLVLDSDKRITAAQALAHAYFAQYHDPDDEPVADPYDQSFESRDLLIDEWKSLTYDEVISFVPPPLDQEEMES
Sequence of Mitogen-activated protein kinase; ERK1/ERK2 (Homo sapiens) (P27361 whole entry, looked up): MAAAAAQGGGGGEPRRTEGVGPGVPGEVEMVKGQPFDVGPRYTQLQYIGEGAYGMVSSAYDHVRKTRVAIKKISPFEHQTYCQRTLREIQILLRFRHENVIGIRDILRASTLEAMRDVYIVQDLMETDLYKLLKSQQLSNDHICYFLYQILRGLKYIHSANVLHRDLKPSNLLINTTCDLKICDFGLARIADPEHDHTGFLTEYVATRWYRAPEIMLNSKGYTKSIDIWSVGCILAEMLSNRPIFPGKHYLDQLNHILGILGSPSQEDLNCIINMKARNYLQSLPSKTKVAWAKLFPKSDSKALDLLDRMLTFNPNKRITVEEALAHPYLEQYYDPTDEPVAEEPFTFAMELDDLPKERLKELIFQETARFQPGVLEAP
Sequence of Mitogen-activated protein kinase; ERK1/ERK2 (Homo sapiens) (P28482 whole entry, looked up): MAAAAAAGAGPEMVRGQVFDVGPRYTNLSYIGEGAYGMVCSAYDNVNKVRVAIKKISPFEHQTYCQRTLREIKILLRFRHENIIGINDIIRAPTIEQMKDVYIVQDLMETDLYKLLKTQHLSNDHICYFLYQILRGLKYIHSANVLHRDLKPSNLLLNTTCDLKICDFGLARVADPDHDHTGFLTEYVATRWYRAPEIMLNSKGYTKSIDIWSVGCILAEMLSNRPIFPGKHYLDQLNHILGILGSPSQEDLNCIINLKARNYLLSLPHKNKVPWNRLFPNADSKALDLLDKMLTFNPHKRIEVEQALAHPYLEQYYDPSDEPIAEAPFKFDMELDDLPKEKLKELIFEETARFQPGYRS
Sequence of Mitogen-activated protein kinase 11 (Homo sapiens) (Q15759 whole entry): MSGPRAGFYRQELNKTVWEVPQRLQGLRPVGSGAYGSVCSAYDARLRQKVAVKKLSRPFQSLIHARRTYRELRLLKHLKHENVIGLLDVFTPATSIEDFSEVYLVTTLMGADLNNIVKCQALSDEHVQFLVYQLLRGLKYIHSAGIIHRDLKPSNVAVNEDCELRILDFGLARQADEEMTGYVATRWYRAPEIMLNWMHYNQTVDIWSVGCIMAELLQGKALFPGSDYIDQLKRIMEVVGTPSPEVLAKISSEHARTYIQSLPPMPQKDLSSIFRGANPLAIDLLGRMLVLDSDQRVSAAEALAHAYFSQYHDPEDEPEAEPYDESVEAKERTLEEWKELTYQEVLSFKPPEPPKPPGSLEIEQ
Sequence of Mitogen-activated protein kinase 8 (Homo sapiens) (P45983 whole entry): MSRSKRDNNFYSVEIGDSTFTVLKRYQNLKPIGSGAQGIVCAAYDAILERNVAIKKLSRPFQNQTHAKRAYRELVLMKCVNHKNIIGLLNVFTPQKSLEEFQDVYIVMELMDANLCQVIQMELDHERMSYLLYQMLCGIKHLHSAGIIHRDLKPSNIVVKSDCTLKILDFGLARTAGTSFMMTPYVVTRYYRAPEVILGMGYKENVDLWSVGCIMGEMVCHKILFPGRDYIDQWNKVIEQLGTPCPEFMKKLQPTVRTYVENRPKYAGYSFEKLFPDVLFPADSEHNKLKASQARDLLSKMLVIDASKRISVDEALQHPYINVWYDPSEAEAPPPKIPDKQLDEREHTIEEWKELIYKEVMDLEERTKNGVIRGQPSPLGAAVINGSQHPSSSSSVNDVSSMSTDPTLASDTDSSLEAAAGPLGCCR

Row | Compound | IC50 (MAP kinase p38 [1]) | IC50 [2] | IC50 (MAP kinase p38 [3]) | inhibition [6] | inhibition [7] | Inhibition (Mus musculus [9]) | IC50 (Homo sapiens [10]) | IC50 (Homo sapiens [11]) | IC50 (MAP kinase p38 [12]) | inhibition [13] | IC50 (Homo sapiens [14]) | Inhibition (Mus musculus [15]) | inhibition [16] | IC50 (MAP kinase p38 [17]) | inhibition [18] | inhibition [19] | IC50 (MAP kinase p38 [20]) | inhibition [22] | further results
1 | Cc1ccccc1C(=O)c1ccc(Nc2ccc(Br)cc2N)cc1Cl | 0.004 µM | 0.039 µM | 0.074 µM | 82% | 0% | 34% | > 1 µM | > 1 µM | 0.03 µM | 56% | > 1 µM | 27% | 93% | 0.005 µM | 79% | 0% | 0.017 µM | 0% | Inhibition (Mus musculus [4]): 35%; inhibition [5]: 0%; Inhibition (Mus musculus [8]): 38%; Inhibition (Mus musculus [21]): 46%
2 | Cc1ccccc1C(=O)c1ccc(Nc2ccccc2N)cc1Cl | 0.006 µM | 0.01 µM | 0.012 µM | 88% | 0% | 27% | > 1 µM | > 1 µM | 0.014 µM | 56% | > 1 µM | 37% | 93% | 0.006 µM | 73% | 20% | 0.018 µM | 8% | Inhibition (Mus musculus [23]): 46%; Inhibition (Mus musculus [24]): 43%; Inhibition (Mus musculus [25]): 46%
3 | CCCCO[C@]1(C(=O)CO)CCC2C3CCC4=CC(=O)CCC4(C)C3C(O)CC21C (some centres not stated) |  |  |  |  |  |  |  |  |  |  |  |  |  |  |  |  |  |  | Inhibition (Mus musculus [26]): 55%; Inhibition (Mus musculus [27]): 43%; Inhibition (Mus musculus [28]): 55%; inhibition [29]: 41%

From ChEMBL document CHEMBL1145938, “Synthesis and structure-activity relationship of aminobenzophenones. A novel class of p38 MAP kinase inhibitors with high antiinflammatory activity” (J Med Chem, 2003)
